From ChEMBL document CHEMBL1121415, “Inhibition of histamine-induced gastric secretion by flavone-6-carboxylic acids” (1980)
“And” between values parts separate entries of the source, which are not always exact repeats. Equal entries are not always repeated.

Columns and labels:
Type in all cases: functional
[1] = test system: Rattus norvegicus; assay: Inhibition of histamine-induced gastric acid secretion in the rat following 80 mg/kg s.c. administration.; settings: Stomach, sc
Method in brief: (§1)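 Compound was given subcutaneously at 1 mL/kg to 48-h-fasted rats in groups of 10; controls received saline. Pylorus ligation under ether followed 30 min later. Histamine 2.5 mg/kg sc was given at 15-min intervals for 3 h. Gastric juice was titrated with 0.02 N NaOH to pH 7.0 to give total acid output, expressed as % mean inhibition vs controls, with ANOVA.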

[2] = test system: Rattus norvegicus; assay: The compound was tested for its ability to inhibit histamine-induced gastric acid secretion in the rat at a dose of 70 mg/kg, sc; settings: Stomach, route subcutaneous; method in brief: as §1
[3] = test system: Rattus norvegicus; assay: The compound was tested for its ability to inhibit histamine-induced gastric acid secretion in the rat at a dose of 90 mg/kg, sc; settings: Stomach, route subcutaneous; method in brief: as §1
[4] = test system: Rattus norvegicus; assay: Gastric juice volume when tested orally in rat ligated stomach preparation at 50 mg/kg peroral dose; settings: route oral
Method in brief: (§2)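 Orally gavaged rats (1 mL/kg; saline controls; 48-h fast, groups of 10) had pylorus ligation under ether 30 min post-dose. They then received histamine 2.5 mg/kg sc every 15 min for 3 h. At sacrifice, stomach contents were aspirated and the gastric juice volume in mL was recorded. Results are given as mean ± SD.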

[5] = test system: Rattus norvegicus; assay: Gastric juice volume when tested orally in rat ligated stomach preparation at 200 mg/kg peroral dose; settings: route oral; method in brief: as §2
[6] = test system: Rattus norvegicus; assay: Determined as […] and at 200 mg/kg peroral dose; settings: route oral
Method in brief: (§3)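 Rats fasted 48 h with water ad libitum, in groups of 10, were dosed orally by gavage at 1 mL/kg; controls received saline. After 30 min, under ether, the pylorus was ligated. Histamine 2.5 mg/kg sc was given right after surgery and every 15 min for 3 h. Gastric juice was titrated with 0.02 N NaOH to pH 7.0 ± 0.1 as mequiv H+/100 g. Mean % inhibition vs controls was tested by ANOVA.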

[7] = test system: Rattus norvegicus; assay: Determined as […] and at 50 mg/kg peroral dose; settings: route oral; method in brief: as §3
[8] = test system: Rattus norvegicus; assay: Gastric juice volume when tested orally in rat ligated stomach preparation at 150 mg/kg peroral dose; settings: route oral; method in brief: as §2
[9] = test system: Rattus norvegicus; assay: % inhibition in total acid secretion when tested orally in rat ligated stomach preparation at 100 mg/kg peroral dose; settings: route oral; method in brief: as §3
[10] = test system: Rattus norvegicus; assay: Determined as […] and at 150 mg/kg peroral dose; settings: route oral; method in brief: as §3
[11] = test system: Rattus norvegicus; assay: Determined as […] and at 100 mg/kg peroral dose; settings: route oral; method in brief: as §3
[12] = test system: Rattus norvegicus; assay: % inhibition in total acid secretion when tested orally in rat ligated stomach preparation at 200 mg/kg peroral dose; settings: route oral; method in brief: as §3
[13] = test system: Rattus norvegicus; assay: Gastric juice volume when tested orally in rat ligated stomach preparation at 100 mg/kg peroral dose; settings: route oral; method in brief: as §2
[14] = test system: Rattus norvegicus; assay: The compound was tested for its ability to inhibit histamine-induced gastric acid secretion in the rat at a dose of 60 mg/kg, sc; settings: Stomach, route subcutaneous; method in brief: as §1
[15] = test system: Rattus norvegicus; assay: The compound was tested for its ability to inhibit histamine-induced gastric acid secretion in the rat at a dose of 76 mg/kg, sc; settings: Stomach, route subcutaneous; method in brief: as §1
[16] = test system: Rattus norvegicus; assay: % inhibition in total acid secretion when tested orally in rat ligated stomach preparation at 150 mg/kg peroral dose; settings: route oral; method in brief: as §3
[17] = test system: Rattus norvegicus; assay: Determined as […] and at 75 mg/kg peroral dose; settings: route oral; method in brief: as §3
[18] = test system: Rattus norvegicus; assay: % inhibition in total acid secretion when tested orally in rat ligated stomach preparation at 75 mg/kg peroral dose; settings: route oral; method in brief: as §3
[19] = test system: Rattus norvegicus; assay: Gastric juice volume when tested orally in rat ligated stomach preparation at 75 mg/kg peroral dose; settings: route oral; method in brief: as §2
[20] = test system: Rattus norvegicus; assay: The compound was tested for its ability to inhibit histamine-induced gastric acid secretion in the rat at a dose of 66 mg/kg, sc; settings: Stomach, route subcutaneous; method in brief: as §1

Cc1ccc(-c2oc3ccc(C(=O)O)cc3c(=O)c2OC(C)C)cc1
inhibition in vivo at 80 mg/kg [1]: 8%

COc1c(-c2ccc(Cl)cc2)oc2ccc(C(=O)O)cc2c1=O
inhibition in vivo at 80 mg/kg [1]: 34%

CS(=O)(=O)c1ccc(-c2cc(=O)c3cc(C(=O)O)ccc3o2)cc1
inhibition in vivo at 70 mg/kg [2]: 41%

COc1ccc(-c2cc(=O)c3cc(C(=O)O)ccc3o2)cc1
inhibition in vivo at 80 mg/kg [1]: 13%

CC(C)Oc1c(-c2ccc(C(C)C)cc2)oc2ccc(C(=O)O)cc2c1=O
inhibition in vivo at 80 mg/kg [1]: 20%

COc1ccc(-c2oc3ccc(C(=O)O)cc3c(=O)c2O)cc1
inhibition in vivo at 80 mg/kg [1]: 24%

O=C(O)c1ccc2oc(-c3ccccc3Br)c(O)c(=O)c2c1
inhibition in vivo at 80 mg/kg [1]: 22%

CC(C)c1ccc(-c2cc(=O)c3cc(C(=O)O)ccc3o2)cc1
inhibition in vivo at 80 mg/kg [1]: 19%

COc1c(-c2ccc(C)cc2)oc2ccc(C(=O)O)cc2c1=O
inhibition in vivo at 80 mg/kg [1]: 4%

COc1cc(-c2oc3ccc(C(=O)O)cc3c(=O)c2O)cc(OC)c1OC
inhibition in vivo at 80 mg/kg [1]: 24%

C/N=C(\S)NCCCCc1c[nH]cn1 [BURIMAMIDE]
inhibition in vivo at 90 mg/kg [3]: 49%

COc1ccc(-c2oc3ccc(C(=O)O)cc3c(=O)c2OC(C)C)cc1
inhibition in vivo at 80 mg/kg [1]: 35% | Volume [4]: 5.13 mL | Volume [5]: 3.68 mL | mequiv of HCl [6]: 0.101 | mequiv of HCl [7]: 0.238 | Volume [8]: 4.8 mL | Inhibition [9]: 4% and 9% | mequiv of HCl [10]: 0.161 | mequiv of HCl [11]: 0.226 | Inhibition [12]: 34% and 59% | Volume [13]: 5.16 mL

CCCCCCOc1ccc(-c2oc3ccc(C(=O)O)cc3c(=O)c2O)cc1
inhibition in vivo at 80 mg/kg [1]: -11%

O=C(O)c1ccc2oc(-c3ccc(Cl)cc3)c(O)c(=O)c2c1
inhibition in vivo at 80 mg/kg [1]: -19%

CCOc1ccc(-c2oc3ccc(C(=O)O)cc3c(=O)c2OC(C)C)cc1
inhibition in vivo at 60 mg/kg [14]: 18%

CCCCCCOc1ccc(-c2oc3ccc(C(=O)O)cc3c(=O)c2OC)cc1
inhibition in vivo at 76 mg/kg [15]: -12%

COc1c(-c2ccc(F)cc2)oc2ccc(C(=O)O)cc2c1=O
inhibition in vivo at 70 mg/kg [2]: 4%

Cc1ccc(-c2oc3ccc(C(=O)O)cc3c(=O)c2O)cc1
inhibition in vivo at 80 mg/kg [1]: -6%

Cc1ccccc1-c1oc2ccc(C(=O)O)cc2c(=O)c1O
inhibition in vivo at 80 mg/kg [1]: 15%

O=C(O)c1ccc(-c2oc3ccc(C(=O)O)cc3c(=O)c2O)cc1
inhibition in vivo at 80 mg/kg [1]: 23%

COc1ccc(-c2oc3ccc(C(=O)O)cc3c(=O)c2OC)cc1
inhibition in vivo at 80 mg/kg [1]: 22%

CNC(=S)NCCSCc1[nH]cnc1C [METIAMIDE]
inhibition in vivo at 150 mg/kg [16]: 76% | mequiv of HCl [17]: 0.148 | Volume [8]: 1.7 mL | inhibition in vivo at 75 mg/kg [18]: 46% | mequiv of HCl [10]: 0.064 | Volume [19]: 2.99 mL

CC(C)c1ccc(-c2oc3ccc(C(=O)O)cc3c(=O)c2O)cc1
inhibition in vivo at 80 mg/kg [1]: 24%

CCCCCCc1ccc(-c2cc(=O)c3cc(C(=O)O)ccc3o2)cc1
inhibition in vivo at 80 mg/kg [1]: 2%

COc1cccc(-c2oc3ccc(C(=O)O)cc3c(=O)c2OC(C)C)c1
inhibition in vivo at 66 mg/kg [20]: 12%

O=C(O)c1ccc2oc(-c3ccc(F)cc3)cc(=O)c2c1
inhibition in vivo at 80 mg/kg [1]: 21%

COc1c(-c2ccc(C(C)C)cc2)oc2ccc(C(=O)O)cc2c1=O
inhibition in vivo at 80 mg/kg [1]: 18%
